Results as given in ChEMBL document CHEMBL4680236, “Design, synthesis and structure-activity relationships of novel 15-membered macrolides: Quinolone/quinoline-containing sidechains tethered to the C-6 position of azithromycin acylides” (Eur J Med Chem, 2020).
Values after ≈ are worked out from the molar mass of the structure shown.

Assays:
Assay type in all cases: functional
Streptococcus pneumoniae [1] = assay: Ratio of MBC to MIC against Erythromycin-susceptible Streptococcus pneumoniae ATCC 49619
Streptococcus pyogenes [2] = assay: Ratio of MBC to MIC against MLSB-resistant Streptococcus pyogenes 12-206 harboring ermA gene
Streptococcus pyogenes [3] = assay: Bactericidal activity against MLSB-resistant Streptococcus pyogenes 12-206 harboring ermA gene
In short: (§1)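 Bacteria were exposed to 1- to 8-fold their MIC of test sample, then transferred to fresh culture medium without antibacterial compound and incubated for the required time. Colonies were then counted. MBC is the lowest concentration giving a reduction in colony number of >3 Log₁₀.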

Streptococcus pneumoniae [4] = assay: Bactericidal activity against MLSB-resistant Streptococcus pneumoniae 07P390 harboring ermB gene assessed as reduction in microbial growth; in short: as §1
Streptococcus pneumoniae [5] = assay: Antibacterial activity against Erythromycin-susceptible Streptococcus pneumoniae ATCC 49619 assessed as reduction in microbial growth
Streptococcus pneumoniae [6] = assay: Bactericidal activity against penicillin-susceptible Streptococcus pneumoniae PU09 harboring mef gene; in short: as §1
Haemophilus influenzae [7] = assay: Ratio of MBC to MIC against azithromycin-susceptible Haemophilus influenzae ATCC 49247
Staphylococcus aureus [8] = assay: Bactericidal activity against MLSB/methicillin-resistant Staphylococcus aureus 15B196; in short: as §1
Streptococcus pneumoniae [9] = assay: Antibacterial activity against MLSB-resistant Streptococcus pneumoniae 07P390 harboring ermB gene assessed as reduction in microbial growth
Streptococcus pneumoniae [10] = assay: Antibacterial activity against penicillin-susceptible Streptococcus pneumoniae PU09 harboring mef gene assessed as reduction in microbial growth
Staphylococcus aureus [11] = assay: Antibacterial activity against MLSB/methicillin-resistant Staphylococcus aureus 15B196 assessed as reduction in microbial growth
Streptococcus pneumoniae [12] = assay: Bactericidal activity against Erythromycin-susceptible Streptococcus pneumoniae ATCC 49619
In short: (§2)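 Bacteria were exposed to 1- to 8-fold MIC of the sample, then transferred to fresh medium without antibacterial. After further incubation, colonies were counted. MBC was taken as the lowest concentration giving a >3 log10 reduction in colony number.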

Staphylococcus aureus [13] = assay: Antibacterial activity against MLSB/methicillin/ciprofloxacin-resistant Staphylococcus aureus PU32 harboring ermA gene assessed as reduction in microbial growth
Haemophilus influenzae [14] = assay: Bactericidal activity against azithromycin-susceptible Haemophilus influenzae ATCC 49247; in short: as §2
Staphylococcus aureus [15] = assay: Bactericidal activity against MLSB/methicillin/ciprofloxacin-resistant Staphylococcus aureus PU32 harboring ermA gene; in short: as §1
Streptococcus pneumoniae [16] = assay: Ratio of MBC to MIC against penicillin-susceptible Streptococcus pneumoniae PU09
Streptococcus pyogenes [17] = assay: Antibacterial activity against MLSB-resistant Streptococcus pyogenes 12-206 harboring ermA gene assessed as reduction in microbial growth
Haemophilus influenzae [18] = assay: Antibacterial activity against azithromycin-susceptible Haemophilus influenzae ATCC 49247 assessed as reduction in microbial growth
Staphylococcus aureus [19] = assay: Ratio of MBC to MIC against MLSB/methicillin/ciprofloxacin-resistant Staphylococcus aureus PU32 harboring ermA gene

SMILES | Ratio (Streptococcus pneumoniae [1]) | Ratio (Streptococcus pyogenes [2]) | MBC (Streptococcus pyogenes [3]) [µg/mL] | MBC (Streptococcus pneumoniae [4]) [µg/mL] | MIC (Streptococcus pneumoniae [5]) [µg/mL] | MBC (Streptococcus pneumoniae [6]) [µg/mL] | Ratio (Haemophilus influenzae [7]) | MBC (Staphylococcus aureus [8]) [µg/mL] | MIC (Streptococcus pneumoniae [9]) [µg/mL] | MIC (Streptococcus pneumoniae [10]) [µg/mL] | MIC (Staphylococcus aureus [11]) [µg/mL] | MBC (Streptococcus pneumoniae [12]) [µg/mL] | MIC (Staphylococcus aureus [13]) [µg/mL] | MBC (Haemophilus influenzae [14]) [µg/mL] | MBC (Staphylococcus aureus [15]) [µg/mL] | Ratio (Streptococcus pneumoniae [16]) | MIC (Streptococcus pyogenes [17]) [µg/mL] | MIC (Haemophilus influenzae [18]) [µg/mL] | Ratio (Staphylococcus aureus [19])
CC[C@H]1OC(=O)[C@H](C)[C@@H](OC(=O)Cc2ccccn2)[C@H](C)[C@@H](O[C@@H]2O[C@H](C)C[C@H](N(C)C)[C@H]2O)[C@](C)(OC(=O)CCNCCC#Cc2ccc3c(c2)c(=O)c(C(=O)NC)cn3C2CC2)C[C@@H](C)CN(C)[C@H](C)[C@@H](O)[C@]1(C)O | 2 | 4 | 128 (≈ 119 µM) | 256 | 0.5 | 8 (≈ 7.45 µM) | 2 | > 256 | 256 | 4 | > 256 | 1 (≈ 0.932 µM) | > 256 | 128 (≈ 119 µM) | > 256 | 2 | 32 | 64 | 
CC[C@H]1OC(=O)[C@H](C)[C@@H](OC(=O)Cc2ccccn2)[C@H](C)[C@@H](O[C@@H]2O[C@H](C)C[C@H](N(C)C)[C@H]2O)[C@](C)(OC(=O)CCN2CCN(c3cc4c(cc3F)c(=O)c(C(N)=O)cn4C3CC3)CC2)C[C@@H](C)CN(C)[C@H](C)[C@@H](O)[C@]1(C)O | 2 | 8 | 128 (≈ 117 µM) | 128 | 0.25 | 4 (≈ 3.66 µM) | 2 | > 256 | 128 | 4 | > 256 | 0.5 (≈ 0.457 µM) | 128 | 128 (≈ 117 µM) | > 256 | 1 | 16 | 64 | 
CC[C@H]1OC(=O)[C@H](C)[C@@H](OC(=O)Cc2ccccn2)[C@H](C)[C@@H](O[C@@H]2O[C@H](C)C[C@H](N(C)C)[C@H]2O)[C@](C)(OC(=O)CCNCCC#Cc2ccc3c(c2)c(=O)c(C(N)=O)cn3C)C[C@@H](C)CN(C)[C@H](C)[C@@H](O)[C@]1(C)O | 2 | >8 | > 64 | > 256 | 0.25 | 4 (≈ 3.87 µM) | 2 | > 256 | 256 | 2 | > 256 | 0.5 (≈ 0.484 µM) | 16 | 64 (≈ 61.9 µM) | > 128 | 2 | 8 | 32 | >8
CC[C@H]1OC(=O)[C@H](C)[C@@H](OC(=O)Cc2ccccn2)[C@H](C)[C@@H](O[C@@H]2O[C@H](C)C[C@H](N(C)C)[C@H]2O)[C@](C)(OC(=O)CCNCCC#Cc2ccc3c(c2)c(=O)c(C(=O)O)cn3C2CC2)C[C@@H](C)CN(C)[C@H](C)[C@H]2OC(=O)O[C@@]21C | 1 | 2 | 64 (≈ 58.9 µM) | 64 | 1 | 8 (≈ 7.36 µM) | 2 | > 256 | 64 | 4 | > 256 | 1 (≈ 0.921 µM) | 64 | 128 (≈ 118 µM) | > 256 | 2 | 32 | 64 | >4
CC[C@H]1OC(=O)[C@H](C)[C@@H](OC(=O)Cc2ccccn2)[C@H](C)[C@@H](O[C@@H]2O[C@H](C)C[C@H](N(C)C)[C@H]2O)[C@](C)(OC(=O)CCN2CCN(c3cc4c(cc3F)c(=O)c(C(=O)O)cn4C3CC3)CC2)C[C@@H](C)CN(C)[C@H](C)[C@H]2OC(=O)O[C@@]21C | 4 | >8 | > 256 | > 256 | 4 | 16 (≈ 14.3 µM) | 2 | > 256 | > 256 | 4 | > 256 | 16 (≈ 14.3 µM) | > 256 | 16 (≈ 14.3 µM) | > 256 | 4 | 64 | 8 | 
CC[C@H]1OC(=O)[C@H](C)[C@@H](OC(=O)Cc2ccccn2)[C@H](C)[C@@H](O[C@@H]2O[C@H](C)C[C@H](N(C)C)[C@H]2O)[C@](C)(OC(=O)CCNCCC#Cc2ccc3[nH]ccc(=O)c3c2)C[C@@H](C)CN(C)[C@H](C)[C@@H](O)[C@]1(C)O | 1 | >8 | > 16 | > 256 | 0.25 | 4 (≈ 4.1 µM) | 2 | > 256 | 256 | 2 | > 256 | 0.25 (≈ 0.256 µM) | 16 | 128 (≈ 131 µM) | > 128 | 2 | 2 | 64 | >8
CC[C@H]1OC(=O)[C@H](C)[C@@H](OC(=O)Cc2ccccn2)[C@H](C)[C@@H](O[C@@H]2O[C@H](C)C[C@H](N(C)C)[C@H]2O)[C@](C)(OC(=O)CCNCCC#Cc2ccc3c(c2)c(=O)c(C(N)=O)cn3C2CC2)C[C@@H](C)CN(C)[C@H](C)[C@@H](O)[C@]1(C)O | 1 | 4 | 128 (≈ 121 µM) | > 256 | 0.5 | 4 (≈ 3.78 µM) | 1 | > 256 | 256 | 4 | > 256 | 0.5 (≈ 0.472 µM) | 128 | 64 (≈ 60.4 µM) | > 256 | 1 | 32 | 64 | 
CC[C@H]1OC(=O)[C@H](C)[C@@H](OC(=O)Cc2ccccn2)[C@H](C)[C@@H](O[C@@H]2O[C@H](C)C[C@H](N(C)C)[C@H]2O)[C@](C)(OC(=O)CCN2CCN(c3cc4c(cc3F)c(=O)c(C(N)=O)cn4CC)CC2)C[C@@H](C)CN(C)[C@H](C)[C@@H](O)[C@]1(C)O | 2 | 8 | 128 (≈ 118 µM) | 128 | 0.5 | 8 (≈ 7.39 µM) | 1 | 128 (≈ 118 µM) | 64 | 4 | 128 | 1 (≈ 0.924 µM) | 128 | 4 (≈ 3.7 µM) | > 256 | 2 | 16 | 4 | 
